2 molecules from ChEMBL document CHEMBL1152377, “[(11)C]PR04.MZ, a promising DAT ligand for low concentration imaging: Synthesis, efficient (11)C-O-methylation and initial small animal PET studies” (Bioorg Med Chem Lett, 2009) can be followed below.

pIC50: −log10 of the molar value.

Data set [1] concerns the target Sodium-dependent dopamine transporter (Homo sapiens, UniProt Q01959). In words: Inhibition of human dopamine transporter.
Data set [2] concerns Striatum. In words: Drug uptake in Sprague-Dawley rat striatum assessed per cm'3 at 37 MBq, iv after 15 mins. The data set is classed as ADME, organism-based. Conditions: in vivo, 0.25 h. In a few lines:
(§1)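 Baseline small-animal PET in one male Sprague–Dawley rat: 37 MBq (1 mCi) tracer injected, and full dynamic acquisition started at injection and ran 60 min. Images were reconstructed and coregistered with MRI. Striatal uptake was given as %ID per cm³ for the 15, 30 and 60 min time-frames.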

Data set [3] deals with Striatum. In words: Drug uptake in Sprague-Dawley rat striatum assessed per cm'3 at 37 MBq, iv after 30 mins. It counts as ADME, organism-based. Conditions: in vivo, 0.5 h. The gist of the method:
as §1

The subject of data set [4] is Striatum. In words: Drug uptake in Sprague-Dawley rat striatum assessed per cm'3 at 37 MBq, iv after 60 mins. It counts as ADME, organism-based. As to conditions: in vivo, 1 h. The gist of the method: as §1
Data set [5] is described as follows: Ratio of drug uptake in striatum to cerebellum of Sprague-Dawley rat at 37 MBq, iv after 15 mins. The data set is classed as ADME, organism-based. As to conditions: in vivo, 0.25 h. In a few lines:
(§2)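 Male Sprague–Dawley rat, baseline small-animal PET. Tracer given at 37 MBq (1 mCi), specific activity 67 GBq/µmol. Full dynamic scan for 60 min, acquisition starting with tracer injection. Read-out is the striatum/cerebellum radioactivity-concentration ratio, taken at the 15, 30 and 60 min time frames.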

Data set [6] is described as follows: Ratio of drug uptake in striatum to cerebellum of Sprague-Dawley rat at 37 MBq, iv after 30 mins. It counts as ADME, organism-based. As to conditions: in vivo, 0.5 h. In a few lines:
as §2

Data set [7] is described as follows: Ratio of drug uptake in striatum to cerebellum of Sprague-Dawley rat at 37 MBq, iv after 60 mins. The data set is classed as ADME, organism-based. As to conditions: in vivo, 1 h. In a few lines: as §2
The subject of data set [8] is Striatum. In words: Drug uptake in Sprague-Dawley rat striatum assessed per cm'3 at 37 MBq, iv treated 45 mins after DAT inhibitor GBR-12909 challenge measured after 15 mins. Conditions: in vivo, 0.25 h. It counts as ADME, organism-based. In a few lines: (§3)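 This was the same rat after its baseline scan. It was pretreated with 1.5 mg/kg GBR12909 45 min before a second 37 MBq tracer injection, and dynamic PET acquisition ran 60 min from injection. Striatal uptake was given as %ID per cm³ for the 15, 30 and 60 min time-frames.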

For data set [9], the system named is Striatum. The data set can be described thus: Drug uptake in Sprague-Dawley rat striatum assessed per cm'3 at 37 MBq, iv treated 45 mins after DAT inhibitor GBR-12909 challenge measured after 30 mins. It counts as ADME, organism-based. As to conditions: in vivo, 0.5 h. The gist of the method:
as §3

Data set [10] deals with Striatum. In words: Drug uptake in Sprague-Dawley rat striatum assessed per cm'3 at 37 MBq, iv treated 45 mins after DAT inhibitor GBR-12909 challenge measured after 60 mins. It counts as ADME, organism-based. As to conditions: in vivo, 1 h. The gist of the method: as §3
Data set [11] can be described thus: Ratio of drug uptake in striatum to cerebellum of Sprague-Dawley rat at 37 MBq, iv treated 45 mins after DAT inhibitor GBR-12909 challenge measured after 15 mins. It counts as ADME, organism-based. Conditions: in vivo, 0.25 h. In a few lines:
(§4)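 Same male Sprague–Dawley rat, rescanned after baseline. GBR12909 1.5 mg/kg given 45 min before a second 37 MBq tracer dose. Dynamic acquisition for 60 min, started at injection. Read-out is the striatum/cerebellum radioactivity-concentration ratio at the 15, 30 and 60 min time frames.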

Data set [12] can be described thus: Ratio of drug uptake in striatum to cerebellum of Sprague-Dawley rat at 37 MBq, iv treated 45 mins after DAT inhibitor GBR-12909 challenge measured after 30 mins. The data set is classed as ADME, organism-based. As to conditions: in vivo, 0.5 h. The gist of the method:
as §4

A short description of data set [13]: Ratio of drug uptake in striatum to cerebellum of Sprague-Dawley rat at 37 MBq, iv treated 45 mins after DAT inhibitor GBR-12909 challenge measured after 60 mins. Conditions: in vivo, 1 h. The data set is classed as ADME, organism-based. In a few lines: as §4
In data set [14] the test system is Striatum. The data set can be described thus: Drug uptake in Sprague-Dawley rat striatum assessed as reduction of striatal binding potential at 37 MBq, iv treated 45 mins after DAT inhibitor GBR-12909 challenge measured after 15 mins. It counts as ADME, organism-based. Also noted: scale not given: the % may be the effect or the level left. Conditions: in vivo, 0.25 h. In a few lines: (§5)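 The same animal then received 1.5 mg/kg GBR12909 45 min before a second 37 MBq dose, followed by another 60 min scan. Striatal binding potential was read for the 15, 30 and 60 min time-frames, and the reduction was expressed in %.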

Data set [15] has as its system Striatum. The data set can be described thus: Drug uptake in Sprague-Dawley rat striatum assessed as reduction of striatal binding potential at 37 MBq, iv treated 45 mins after DAT inhibitor GBR-12909 challenge measured after 30 mins. As to conditions: in vivo, 0.5 h. Also noted: scale not given: the % may be the effect or the level left. The data set is classed as ADME, organism-based. In a few lines:
as §5

Data set [16] deals with Striatum. In words: Drug uptake in Sprague-Dawley rat striatum assessed as reduction of striatal binding potential at 37 MBq, iv treated 45 mins after DAT inhibitor GBR-12909 challenge measured after 60 mins. As to conditions: in vivo, 1 h. Also noted: scale not given: the % may be the effect or the level left. It counts as ADME, organism-based. The gist of the method:
as §5

Data set [17] concerns Striatum. The data set can be described thus: Drug uptake in Sprague-Dawley rat striatum assessed per cm'3 at 37 MBq, iv after 4 mins. The data set is classed as ADME, organism-based. Conditions: in vivo.

The term pIC50 denotes the negative decadic logarithm of the IC50, by convention in mol/L.

Sodium-dependent dopamine transporter, sequence (Q01959 whole entry): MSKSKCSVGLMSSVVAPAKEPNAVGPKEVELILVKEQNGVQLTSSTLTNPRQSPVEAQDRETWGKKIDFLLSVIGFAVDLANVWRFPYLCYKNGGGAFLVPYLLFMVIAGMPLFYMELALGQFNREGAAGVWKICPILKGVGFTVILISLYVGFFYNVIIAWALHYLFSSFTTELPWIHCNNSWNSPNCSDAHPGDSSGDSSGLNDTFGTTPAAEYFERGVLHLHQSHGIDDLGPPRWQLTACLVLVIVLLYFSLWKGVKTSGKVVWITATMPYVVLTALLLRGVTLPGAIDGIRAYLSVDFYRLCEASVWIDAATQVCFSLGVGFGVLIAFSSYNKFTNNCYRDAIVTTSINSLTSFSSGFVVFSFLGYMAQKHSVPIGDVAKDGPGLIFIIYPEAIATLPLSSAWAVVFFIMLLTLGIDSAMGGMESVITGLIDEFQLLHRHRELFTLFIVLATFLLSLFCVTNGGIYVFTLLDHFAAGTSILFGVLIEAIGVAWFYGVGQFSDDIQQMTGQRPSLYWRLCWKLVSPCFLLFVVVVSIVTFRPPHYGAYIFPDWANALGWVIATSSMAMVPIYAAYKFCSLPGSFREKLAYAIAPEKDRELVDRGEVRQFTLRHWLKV

Molecule `COC(=O)[C@H]1[C@@H](c2ccc(C)cc2)C[C@@H]2CC[C@H]1N2CC#CCF` gave a pIC50 in data set [1] of 8.52.
In the case of `Cc1ccc([C@H]2C[C@@H]3CC[C@H]([C@H]2C(=O)O[11CH3])N3CC#CCF)cc1`, the Activity is 2 %ID in the data set on Striatum [2]; 2.1 %ID with Striatum [3]; 2.1 %ID in the data set on Striatum [4]; 2.1 %ID with Striatum [8]; 1.6 %ID in the data set with Striatum [9]; 1.2 %ID with Striatum [10]. For the same molecule, the Activity in the data set on Striatum [14] is reported as 32%; with Striatum [15], 41%; in the data set with Striatum [16], 57%. The Ratio turned out to be 2.4 in data set [5]; 3.6 in [6]; 5 in [7]; 1.25 in data set [11]; 1.67 in data set [12]; 1.61 in data set [13]. The molecule further displayed a Drug uptake with Striatum [17] of 2.22%.
